pIC50: −log10 of the molar value.
Assays:
A-375 = experiment: Antiproliferative activity against human A375 cells; assay type: functional, cell-based
HeLa = experiment: Antiproliferative activity against human HeLa cells; assay type: functional, cell-based
[1] = target: Cyclin-dependent kinase 1 (Homo sapiens, UniProt P06493); experiment: Inhibition of CDK1
[2] = target: Vascular endothelial growth factor receptor 2 (Homo sapiens, UniProt P35968); experiment: Inhibition of VEGFR2
HCT-116 = experiment: Antiproliferative activity against human HCT116 cells; assay type: functional, cell-based
[3] = Cmax in Sprague-Dawley rat at 10 mg/kg, po; assay type: ADME, organism-based; design: dose 10 mg/kg, route oral; details: in vivo
Outline: (§1)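 Male Sprague-Dawley rats were given single doses orally at 10 mg/kg in 0.5% Methocel and intravenously at 2 mg/kg in 10% Solutol. Plasma concentrations were followed to derive AUC (µM h), Cmax (µM), half-life (h), clearance (mL/min/kg), steady-state volume of distribution (L/kg) and oral bioavailability (%).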

[4] = AUC in Sprague-Dawley rat at 2 mg/kg, iv; assay type: ADME, organism-based; design: dose 2 mg/kg, route intravenous; details: plasma; outline: as §1
[5] = Half life in Sprague-Dawley rat at 10 mg/kg, po; assay type: ADME, organism-based; design: dose 10 mg/kg, route oral; details: in vivo; outline: as §1
[6] = Clearance in Sprague-Dawley rat; assay type: ADME, organism-based; details: in vivo; outline: as §1
[7] = Bioavailability in Sprague-Dawley rat at 10 mg/kg, po; assay type: ADME, organism-based; details: in vivo; outline: as §1
[8] = Cmax in Sprague-Dawley rat at 2 mg/kg, iv; assay type: ADME, organism-based; design: dose 2 mg/kg, route intravenous; details: in vivo; outline: as §1
[9] = Volume of distribution at steady state in Sprague-Dawley rat; assay type: ADME, organism-based; details: in vivo, read-out: Vss; outline: as §1
[10] = Half life in Sprague-Dawley rat at 2 mg/kg, iv; assay type: ADME, organism-based; design: dose 2 mg/kg, route intravenous; details: in vivo; outline: as §1
[11] = AUC in Sprague-Dawley rat at 10 mg/kg, po; assay type: ADME, organism-based; design: dose 10 mg/kg, route oral; details: plasma; outline: as §1

Sequence of Vascular endothelial growth factor receptor 2 (P35968 whole entry): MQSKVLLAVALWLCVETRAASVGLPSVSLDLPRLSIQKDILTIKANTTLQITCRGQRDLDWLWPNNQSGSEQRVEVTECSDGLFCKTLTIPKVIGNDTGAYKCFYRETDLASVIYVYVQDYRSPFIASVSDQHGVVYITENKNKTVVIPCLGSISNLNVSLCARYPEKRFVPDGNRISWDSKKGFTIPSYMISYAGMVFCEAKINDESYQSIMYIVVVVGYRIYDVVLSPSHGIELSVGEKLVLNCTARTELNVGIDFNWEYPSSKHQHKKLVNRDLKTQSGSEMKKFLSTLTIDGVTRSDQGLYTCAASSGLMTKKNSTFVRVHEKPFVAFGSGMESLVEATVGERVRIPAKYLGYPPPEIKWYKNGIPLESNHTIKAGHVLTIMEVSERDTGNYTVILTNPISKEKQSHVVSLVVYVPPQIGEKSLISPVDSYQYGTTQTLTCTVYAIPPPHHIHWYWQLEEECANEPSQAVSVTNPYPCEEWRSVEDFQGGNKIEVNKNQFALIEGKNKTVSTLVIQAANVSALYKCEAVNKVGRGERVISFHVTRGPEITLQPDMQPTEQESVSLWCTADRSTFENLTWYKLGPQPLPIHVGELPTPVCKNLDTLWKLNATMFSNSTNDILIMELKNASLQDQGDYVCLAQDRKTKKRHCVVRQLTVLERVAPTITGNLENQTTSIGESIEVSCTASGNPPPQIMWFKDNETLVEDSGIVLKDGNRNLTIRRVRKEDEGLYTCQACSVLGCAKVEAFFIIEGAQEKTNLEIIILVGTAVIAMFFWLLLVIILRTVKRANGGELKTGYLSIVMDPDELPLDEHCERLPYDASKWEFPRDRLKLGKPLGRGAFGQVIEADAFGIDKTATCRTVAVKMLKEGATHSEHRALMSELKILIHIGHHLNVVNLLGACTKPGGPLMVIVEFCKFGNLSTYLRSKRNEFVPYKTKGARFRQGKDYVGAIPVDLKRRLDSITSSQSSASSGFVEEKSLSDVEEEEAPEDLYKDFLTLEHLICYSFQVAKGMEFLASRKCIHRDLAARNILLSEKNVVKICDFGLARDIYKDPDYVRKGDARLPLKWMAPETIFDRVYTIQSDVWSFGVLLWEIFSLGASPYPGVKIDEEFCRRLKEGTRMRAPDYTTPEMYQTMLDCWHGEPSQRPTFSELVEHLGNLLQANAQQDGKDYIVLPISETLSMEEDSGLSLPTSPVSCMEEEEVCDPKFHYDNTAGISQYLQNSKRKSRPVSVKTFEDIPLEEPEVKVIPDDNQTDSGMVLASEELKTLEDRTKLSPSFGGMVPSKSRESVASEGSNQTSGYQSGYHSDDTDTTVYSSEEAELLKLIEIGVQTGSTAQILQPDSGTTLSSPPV
Sequence of Cyclin-dependent kinase 1 (P06493 whole entry): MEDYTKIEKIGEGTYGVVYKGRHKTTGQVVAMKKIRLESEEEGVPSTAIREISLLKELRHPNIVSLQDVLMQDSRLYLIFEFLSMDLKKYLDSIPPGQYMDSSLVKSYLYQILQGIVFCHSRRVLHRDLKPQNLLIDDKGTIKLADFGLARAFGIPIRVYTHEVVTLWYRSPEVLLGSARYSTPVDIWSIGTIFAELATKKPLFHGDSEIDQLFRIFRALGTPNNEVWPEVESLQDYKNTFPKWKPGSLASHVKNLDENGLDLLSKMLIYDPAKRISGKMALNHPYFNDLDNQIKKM

SMILES	pIC50 (A-375)	pIC50 (HeLa)	pIC50 [1]	pIC50 [2]	pIC50 (HCT-116)	Cmax [3]	AUC [4]	half-life [5]	clearance [6]	bioavailability [7]	Cmax [8]	Vd [9]	half-life [10]	AUC [11]
CN1CCN(CCc2ccc(Nc3ncc(Cl)c(-c4c[nH]c5ccccc45)n3)cc2)CC1	5.41	5.48	6.74	8.15	5.52									
CN(C)CCc1ccc(Nc2ncc(Cl)c(-c3n[nH]c4ccccc34)n2)cc1	5.40	5.51	6.11	6.50	5.42									
CCN1CCN(CCc2ccc(Nc3ncc(Cl)c(-c4ccc5cc[nH]c5c4)n3)cc2)CC1	5.59	5.68	5.91	7.43	5.61	590 nM	3.06 µM·h	4.6 h	25 mL/min/kg	40%	960 nM	10.1 L/kg	5.8 h	6.12 µM·h
CC(C)(N)c1ccc(-c2nc(Nc3cccc(Br)c3)ncc2Cl)cc1	5.58	5.47	5.98	6.46	5.43									
CC(C)(N)c1ccc(-c2nc(Nc3ccc(CCN4CCOCC4)cc3)ncc2Cl)cc1	5.50	5.52	5.56	6.83	5.49									
CC(C)(N)c1ccc(-c2nc(Nc3ccc(CCO)cc3)ncc2Cl)cc1	5.86	5.53	6.16	7.16	5.80	1110 nM	2.77 µM·h	4.5 h	34 mL/min/kg	55%	1430 nM	10.7 L/kg	4.9 h	7.65 µM·h
Clc1cnc(Nc2ccc(CCN3CCCC3)cc2)nc1-c1ccc2cc[nH]c2c1	5.71	6.01	5.81	7.80	5.77	720 nM	1.63 µM·h	2.6 h	51 mL/min/kg	70%	670 nM	16.3 L/kg	3.9 h	5.74 µM·h
CN1CCN(CCc2ccc(Nc3ncc(Cl)c(-c4ccc(C(C)(C)N)cc4)n3)cc2)CC1	6.06	6.09	5.79	7.12	5.89									

Now those with a higher pIC50 (A-375), led by results:

pIC50 (A-375)	pIC50 (HeLa)	pIC50 [1]	pIC50 [2]	pIC50 (HCT-116)	Cmax [3]	AUC [4]	half-life [5]	clearance [6]	bioavailability [7]	Cmax [8]	Vd [9]	half-life [10]	AUC [11]	SMILES
6.11	5.89	6.48	6.34	6.33										CN(C)CCc1ccc(Nc2ncc(Cl)c(-c3cccc4cc[nH]c34)n2)cc1
6.40	6.37	6.36	6.10	6.41										Cc1nc(C)c(-c2nc(Nc3ccc(CCN(C)C)cc3)ncc2Cl)s1
6.47	6.33	5.75	7.82	6.35										CN(C)CCc1ccc(Nc2ncc(Cl)c(-c3ccc4cc[nH]c4c3)n2)cc1
6.61	6.47	6.09	7.59	6.44										CC(C)(N)c1ccc(-c2nc(Nc3ccc(CCN4CCCC4)cc3)ncc2Cl)cc1
6.68	6.53	6.27	6.67	7.08										CN(C)CCc1ccc(Nc2ncc(Cl)c(-c3cccc4[nH]ccc34)n2)cc1
6.76	6.27	5.97	7.48	6.05										CNCCc1ccc(Nc2ncc(Cl)c(-c3ccc(C(C)(C)N)cc3)n2)cc1
6.79	6.30	5.94	7.72	5.77										CN(C)CCc1ccc(Nc2ncc(Cl)c(-c3ccc(C(C)(C)N)cc3)n2)cc1
7.30	7.12	7.32	8.15	7.08										CN(C)CCc1ccc(Nc2ncc(Cl)c(-c3c[nH]c4ccccc34)n2)cc1
7.52	6.22	6.07	6.99	6.49										CN(C)CCc1ccc(Nc2ncc(Cl)c(-c3ccc4[nH]ccc4c3)n2)cc1
7.80	5.91	6.34	6.80	6.64										CN(C)CCc1ccc(Nc2ncc(Cl)c(-c3cccs3)n2)cc1

Reference: ChEMBL document CHEMBL1147841, “Synthesis and biological study of 2-amino-4-aryl-5-chloropyrimidine analogues as inhibitors of VEGFR-2 and cyclin dependent kinase 1 (CDK1)” (Bioorg Med Chem Lett, 2007)
